Legend:
[1] = melting temperature; fluorescence melt of hairpins on a sequencing array, two-state fit, raised by 9.35 °C to match UV melts; details: sodium 0.088 M
How it was run: (§1)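 Melting temperature and folding enthalpy were obtained by bootstrapped two-state fitting. Fits used Cy3 fluorescence of library hairpins with annealed Cy3 and quencher oligos on a sequenced MiSeq flow cell, imaged in 50 mM Na-HEPES pH 8.0, 25 mM NaCl in 2.5 °C steps up to 60 °C and normalised to pre-quench Cy3 and control constructs. Four replicates were combined by inverse-variance weighting, and fitted temperatures were raised by 9.35 °C to match UV melts.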

[2] = folding enthalpy; higher = less favourable; fluorescence melt of hairpins on a sequencing array, two-state fit; details: sodium 0.088 M
How it was run: as §1

Sequence | Tm [1] | folding enthalpy [2]
CCGTTGAAAAACGG (((((....))))) | 54.3 °C | -19.9 kcal/mol
CCTAGGAAACTAGG (((((....))))) | 41.2 °C | -25.4 kcal/mol
CCTCAGAAATGAGG (((((....))))) | 45.2 °C | -19.7 kcal/mol
CCTTAGAAATAAGG (((((....))))) | 28.6 °C | -10.5 kcal/mol
CCTTCGAAAGAAGG (((((....))))) | 55.2 °C | -20.7 kcal/mol
CCTTTGAAAAAAGG (((((....))))) | 39.7 °C | -12.2 kcal/mol
CGAACGAAAGTTCG (((((....))))) | 68.7 °C | -29.2 kcal/mol
CGAACGGAAACGTCGTCG ((((((....)))..))) | 47.1 °C | -18.3 kcal/mol
CGAACGGAAACGTGGTCG ((((((....)))..))) | 32.7 °C | -12.7 kcal/mol
CGAACGGAAACGTTATCG ((((((....)))..))) | 28.8 °C | -14.6 kcal/mol
CGAAGCCGGAAACGGTCG (((..(((....)))))) | 37.8 °C | -12.6 kcal/mol
CGAAGCGGAAACGCATCG (((.(((....))).))) | 51.5 °C | -27.5 kcal/mol
CGAAGCGGAAACGCCTCG (((.(((....))).))) | 47.3 °C | -23.8 kcal/mol
CGAATCGGAAACGAGTCG (((.(((....))).))) | 51.3 °C | -40.2 kcal/mol
CGAATGAAAATTCG (((((....))))) | 48.1 °C | -22.5 kcal/mol
CGACCCGGAAACGGTCG (((.(((....)))))) | 52.5 °C | -30.1 kcal/mol
CGACCCGGAAACGGTTCG (((.(((....))).))) | 48.6 °C | -39.8 kcal/mol
CGACCGGAAACGGCCTCG ((((((....)))..))) | 30.2 °C | -11.9 kcal/mol
CGACCGGAAACGGGCTCG ((((((....)))..))) | 35.8 °C | -12.1 kcal/mol
CGACCGGAAACGGTTTCG ((((((....)))..))) | 33.5 °C | -10.3 kcal/mol
CGACGCCGGAAACGGTCG (((..(((....)))))) | 44.3 °C | -18.3 kcal/mol
CGACGCGGAAACGCATCG (((.(((....))).))) | 49.1 °C | -28 kcal/mol
CGACGCGGAAACGCTCG (((.(((....)))))) | 49.3 °C | -21.8 kcal/mol
CGACGTCGGAAACGATCG (((..(((....)))))) | 37 °C | -11.2 kcal/mol

Sequence | Tm [1] | folding enthalpy [2]
CGACTCGGAAACGACTCG (((.(((....))).))) | 34.2 °C | -30.6 kcal/mol
CGAGAGAAATCTCG (((((....))))) | 47.5 °C | -23.9 kcal/mol
CGAGCCGGAAACGGATCG (((.(((....))).))) | 61.7 °C | -41.2 kcal/mol
CGAGCGGAAACGCCATCG ((((((....)))..))) | 31.9 °C | -12.5 kcal/mol
CGAGCGGAAACGCGTCG ((((((....))).))) | 53.6 °C | -13.2 kcal/mol
CGAGCGGAAACGCTATCG ((((((....)))..))) | 35.1 °C | -13.1 kcal/mol
CGAGCGGAAACGCTGTCG ((((((....)))..))) | 43 °C | -11.2 kcal/mol
CGAGCTCGGAAACGATCG (((..(((....)))))) | 27.9 °C | -6.9 kcal/mol
CGAGGCGGAAACGCGTCG (((.(((....))).))) | 62.5 °C | -32.1 kcal/mol
CGAGGGAAACCTCG (((((....))))) | 53.7 °C | -25.4 kcal/mol
CGAGTCGGAAACGAGTCG (((.(((....))).))) | 55.9 °C | -35.9 kcal/mol
CGAGTTCGGAAACGATCG (((..(((....)))))) | 30.8 °C | -10.2 kcal/mol
CGATACGGAAACGTCTCG (((.(((....))).))) | 42 °C | -33.7 kcal/mol
CGATACGGAAACGTGTCG (((.(((....))).))) | 52.8 °C | -51.4 kcal/mol
CGATACGGAAACGTTTCG (((.(((....))).))) | 45.9 °C | -34.6 kcal/mol
CGATAGAAATATCG (((((....))))) | 39.1 °C | -19.8 kcal/mol
CGATAGCGGAAACGCTCG (((..(((....)))))) | 41 °C | -13.9 kcal/mol
CGATATCGGAAACGATCG (((..(((....)))))) | 35.3 °C | -16.8 kcal/mol
CGATCACGGAAACGTTCG (((..(((....)))))) | 35.5 °C | -17.2 kcal/mol
CGATCGGAAACGATCTCG ((((((....)))..))) | 36.9 °C | -12.1 kcal/mol
CGATCTCGGAAACGATCG (((..(((....)))))) | 36.7 °C | -20.3 kcal/mol
CGATTACGGAAACGTTCG (((..(((....)))))) | 38.5 °C | -21.5 kcal/mol
CGCAACCGGAAACGGGCG (((..(((....)))))) | 50.1 °C | -20.8 kcal/mol
CGCAACGGAAACGTAGCG (((.(((....))).))) | 53.4 °C | -38 kcal/mol

Reference: the array DNA melting data of Ke et al. (doi:10.1101/2024.01.08.574731)
